Screening data as filed in PubChem BioAssay.
Only some compounds are listed: those with a hit (about 3.2% of all), similar ones and a draw of the others.
DAGLB inhibitor = blocks human DAGLB lipase activity; HEK293T DAGLB membrane lysate, EnzChek fluorogenic substrate; inhibition, % at 5.17 µM; 340,000 tested, 0.059% active; in the data active = inhibition above about 34%
HTRA1 inhibitor = HTRA1 (human) protease inhibition; Q92743; recombinant HTRA1, FP-rhodamine activity-based probe, fluorescence polarization; inhibition, % at 5.96 µM; 340,000 tested, 0.5% active; in the data active = inhibition above about 36%
LEDGF integ inh = blocks HIV-1 LEDGF/p75-dependent DNA integration. TR-FRET IN-LEDGF/p75 DNA integration, Eu/Cy5. inhibition, % at 3.7 µM. 370,000 tested, 0.64% active. AID 743269;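 active = inhibition above the screen-wide mean plus 3 SD, cut at about 13% in these data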;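 also: signal is the Cy5 over europium emission ratio at 671 and 618 nm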
PRMT1 inh = PRMT1 (human) inhibition, primary screen; 370,000 tested, 1.3% active; recombinant PRMT1, activity-based probe fluorescence polarization; inhibition, % at 2.79 µM;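 active = inhibition above about 21% made by adding two undisclosed values, limit read from the data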
rCAG binder = binds r(CAG) RNA repeats. inhibition, % at 3 µM. r(CAG) RNA repeat, TO-PRO-1 dye displacement fluorescence. AID 651821. 370,000 tested, 1.3% active;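 active = inhibition above the plate cutoff, the mean of all test compounds on that plate plus 3 SD, cut at about 35% in these data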;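 also: higher means more dye released from RNA so lower well fluorescence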
mABHD4 FP = inhibits mouse alpha/beta hydrolase domain 4; 370,000 tested, 0.54% active; Q8VD66; AID 720543; inhibition, % at 8.92 µM; purified mABHD4, FP-Rh probe fluorescence polarization;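 active = inhibition exceeding the mean over every tested compound plus 3 SD, cut at about 30% in these data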
Target sequence (Q8VD66 whole entry, looked up, the tested form may be a part): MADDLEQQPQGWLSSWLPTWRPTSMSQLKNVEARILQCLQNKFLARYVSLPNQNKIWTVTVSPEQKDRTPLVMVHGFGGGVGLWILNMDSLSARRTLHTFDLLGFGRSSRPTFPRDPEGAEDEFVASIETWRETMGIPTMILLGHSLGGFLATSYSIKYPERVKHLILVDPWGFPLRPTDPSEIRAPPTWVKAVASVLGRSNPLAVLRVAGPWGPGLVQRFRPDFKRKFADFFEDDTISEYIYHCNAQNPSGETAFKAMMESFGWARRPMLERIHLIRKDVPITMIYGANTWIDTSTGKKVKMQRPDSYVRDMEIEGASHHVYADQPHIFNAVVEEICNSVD
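Test system: mABHD4 protein | Buffer or medium: HEPES pH 7.0 buffer, 150 mM NaCl, 0.01% Pluronic F-127 | Probe or stimulus: FP-Rh fluorescent activity-based probe, added after compound pre-incubation | Timing: Pre-incubation 45 min, probe exposure 60 min, at 25 °C | Technique: Fluorescence polarization, excitation 525 nm, emission 598 nm, BODIPY TMR filters | Repeats: Single well per compound (singlicate)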
IN multimer up = counter-screen for LEDGF/p75 integration inhibitors: HIV-1 integrase multimerization activators; 2,000 tested, 17% active; activation, % at 7.7 µM; shares compounds with LEDGF integ inh; TR-FRET HIV-1 integrase multimerization, biochemical; in the data active = activation above about 8.9%
TR-FRET interf = optically interferes with TR-FRET readout in LEDGF counter-screen. inhibition, % at 7.7 µM. 2,000 tested, under 10 active. TR-FRET optical interference counterscreen, HIV-1 IN multimerization. AID 1053135. shares compounds with LEDGF integ inh;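 active = inhibition above the mean over all tested compounds plus 3 SD, which no compound reached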
LEDGF integ conf = confirmation of HIV-1 LEDGF/p75-dependent integration inhibitors; AID 1053136; TR-FRET LEDGF/p75-dependent HIV-1 integration, biochemical; inhibition, % at 3.7 µM; 2,000 tested, 36% active; shares compounds with LEDGF integ inh; in the data active = inhibition above about 14%
Hits are given with their value.

`COc1ccc(/C=N/n2c(N)nc3ccccc32)cc1OC` gave DAGLB inhibitor inactive, HTRA1 inhibitor inactive, LEDGF integ inh 24, PRMT1 inh inactive, rCAG binder inactive, mABHD4 FP inactive, IN multimer up inactive, TR-FRET interf inactive and LEDGF integ conf inactive.
For Cc1ccc(C(=O)NCCc2nnc3ccc(SCC(=O)Nc4ccc(C)cc4C)nn23)cc1 the results were DAGLB inhibitor inactive, HTRA1 inhibitor inactive, LEDGF integ inh inactive, PRMT1 inh inactive, rCAG binder inactive and mABHD4 FP inactive.
Screening CC(C)[C@H](NS(=O)(=O)c1ccc2c(c1)OCCO2)C(=O)OCC(=O)Nc1cccc(Cl)c1Cl returned DAGLB inhibitor inactive, HTRA1 inhibitor inactive, LEDGF integ inh 18, PRMT1 inh inactive, rCAG binder inactive, mABHD4 FP inactive, IN multimer up inactive, TR-FRET interf inactive and LEDGF integ conf inactive.
COc1ccc(OC)c(C2C(C#N)=C(N)Oc3cc(N)ccc32)c1 (configuration not stated) was read as DAGLB inhibitor inactive, HTRA1 inhibitor inactive, LEDGF integ inh 14, PRMT1 inh inactive, rCAG binder inactive, mABHD4 FP inactive, IN multimer up inactive, TR-FRET interf inactive and LEDGF integ conf inactive.
`COC(=O)[C@H]1C[C@H]2[C@@H]3CC[C@H]4C[C@@H](OC)CC[C@]4(C)[C@H]3CC[C@]2(C)[C@@]2(CCCO2)O1` gave DAGLB inhibitor inactive, HTRA1 inhibitor inactive, LEDGF integ inh 49, PRMT1 inh inactive, rCAG binder inactive, mABHD4 FP inactive, IN multimer up inactive, TR-FRET interf inactive and LEDGF integ conf inactive.
`CN(Cc1ccccc1)C(=O)OCc1cn(Cc2cccc(Cl)c2)nn1` gave LEDGF integ inh inactive, PRMT1 inh inactive, rCAG binder inactive and mABHD4 FP inactive.
`O=C1NN(c2ccccc2)C(=O)C1=Cc1ccccc1` gave DAGLB inhibitor inactive, HTRA1 inhibitor inactive, LEDGF integ inh inactive, PRMT1 inh inactive, rCAG binder inactive and mABHD4 FP inactive.
`Brc1cnc2nc(SC/C=C/c3ccccc3)[nH]c2c1` gave DAGLB inhibitor inactive, HTRA1 inhibitor inactive, LEDGF integ inh 37, PRMT1 inh inactive, rCAG binder inactive, mABHD4 FP inactive, IN multimer up inactive, TR-FRET interf inactive and LEDGF integ conf inactive.
Screening CC(C)N(C(=O)CSc1nnc(-c2cc3ccccc3cc2O)n1Cc1ccco1)C(C)C returned DAGLB inhibitor inactive, HTRA1 inhibitor inactive, LEDGF integ inh inactive, PRMT1 inh inactive, rCAG binder inactive and mABHD4 FP inactive.
`O=C(/C=C\c1ccco1)Nc1nc(-c2ccc3ccccc3c2)cs1` gave DAGLB inhibitor inactive, HTRA1 inhibitor inactive, LEDGF integ inh inactive, PRMT1 inh inactive, rCAG binder inactive and mABHD4 FP inactive.
Screening O=C(Nc1ccccc1)c1cc([N+](=O)[O-])ccc1N1CCCCC1 returned DAGLB inhibitor inactive, HTRA1 inhibitor inactive, LEDGF integ inh inactive, PRMT1 inh inactive, rCAG binder inactive and mABHD4 FP inactive.
Screening Cc1ccccc1-c1cc2c(nn1)-c1ccccc1C2=O returned DAGLB inhibitor inactive, HTRA1 inhibitor inactive, LEDGF integ inh 61, PRMT1 inh inactive, rCAG binder inactive, mABHD4 FP inactive, IN multimer up inactive, TR-FRET interf inactive and LEDGF integ conf 40.
For Cc1cnc(C)c(N(C)NC(=S)Nc2ccccc2)n1 the results were DAGLB inhibitor inactive, HTRA1 inhibitor inactive, LEDGF integ inh 16, PRMT1 inh inactive, rCAG binder inactive, mABHD4 FP inactive, IN multimer up inactive, TR-FRET interf inactive and LEDGF integ conf inactive.
Cc1csc(NS(=O)(=O)c2cccc([N+](=O)[O-])c2)n1 was read as DAGLB inhibitor inactive, HTRA1 inhibitor inactive, LEDGF integ inh inactive, PRMT1 inh inactive, rCAG binder inactive and mABHD4 FP inactive.
Screening NC(=O)C1CCN(CC(=O)N2c3ccccc3CCc3ccccc32)CC1 returned DAGLB inhibitor inactive, HTRA1 inhibitor inactive, LEDGF integ inh inactive, PRMT1 inh inactive, rCAG binder inactive and mABHD4 FP inactive.
`Cc1ccc(-c2cc3c(nn2)-c2ccccc2C3=O)cc1` gave DAGLB inhibitor inactive, HTRA1 inhibitor inactive, LEDGF integ inh inactive, PRMT1 inh inactive, rCAG binder inactive and mABHD4 FP inactive.
`COC(=O)c1c(NC(=O)CN2CCC3(O)CCCCC3C2c2cc(OC)ccc2OC)sc(C)c1C` (configuration not stated) gave DAGLB inhibitor inactive, HTRA1 inhibitor inactive, LEDGF integ inh 15, PRMT1 inh inactive, rCAG binder inactive, mABHD4 FP inactive, IN multimer up inactive, TR-FRET interf inactive and LEDGF integ conf inactive.
`Cc1ccc2c(c1C)-c1c(ccc(C)c1C)C(=O)C2=O` gave DAGLB inhibitor inactive, HTRA1 inhibitor inactive, LEDGF integ inh 14, PRMT1 inh inactive, rCAG binder inactive, mABHD4 FP inactive, IN multimer up inactive, TR-FRET interf inactive and LEDGF integ conf 69.
`O=C(COc1cc2oc(=O)cc(-c3ccccc3)c2cc1Cl)NCC1CCC(C(=O)O)CC1` (configuration not stated) gave DAGLB inhibitor inactive, HTRA1 inhibitor inactive, LEDGF integ inh inactive, PRMT1 inh inactive, rCAG binder inactive and mABHD4 FP inactive.
For Cc1ccc(C)c(OCCC(=O)OCC(=O)c2c(N)n(C)c(=O)n(C)c2=O)c1 the results were DAGLB inhibitor inactive, HTRA1 inhibitor inactive, LEDGF integ inh 24, PRMT1 inh inactive, rCAG binder inactive, mABHD4 FP inactive, IN multimer up inactive, TR-FRET interf inactive and LEDGF integ conf inactive.
Cc1ccc(-n2nc3cc(C)c(N)cc3n2)cc1 was read as DAGLB inhibitor inactive, HTRA1 inhibitor inactive, LEDGF integ inh inactive, PRMT1 inh inactive, rCAG binder inactive and mABHD4 FP inactive.
Screening Cc1nc2ccccc2c(=O)n1/N=C/c1ccccc1O returned DAGLB inhibitor inactive, HTRA1 inhibitor inactive, LEDGF integ inh inactive, PRMT1 inh inactive, rCAG binder inactive and mABHD4 FP inactive.
For CCCOc1ccc(CNC(=O)Cc2cccs2)cc1 the results were DAGLB inhibitor inactive, HTRA1 inhibitor inactive, LEDGF integ inh inactive, PRMT1 inh inactive, rCAG binder inactive and mABHD4 FP inactive.
`N#Cc1nc(-c2cccs2)oc1NCc1ccccc1` gave DAGLB inhibitor inactive, HTRA1 inhibitor inactive, LEDGF integ inh 14, PRMT1 inh inactive, rCAG binder inactive, mABHD4 FP inactive, IN multimer up inactive, TR-FRET interf inactive and LEDGF integ conf 17.
For O=C(Nc1nccs1)c1ccc(COc2ccccc2Cl)o1 the results were DAGLB inhibitor inactive, HTRA1 inhibitor inactive, LEDGF integ inh inactive, PRMT1 inh inactive, rCAG binder inactive and mABHD4 FP inactive.
